SK-BR-3 tox 24h = SK-BR-3 proliferation inhibitors; SK-BR-3 viability, CellTiter-Glo ATP luminescence, 24 h; active compounds read low; viability, % at 10 µM; 41,000 tested, 0.47% active; AID 847;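 active = viability at or below the median of all test compounds minus 3 SD, in both replicates if run twice, cut at about 45% in these data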
Htt clearance = mutant huntingtin protein clearance. AID 853. 47,000 tested, 0.42% active. HeLa Exon1htt(103Q)mCFP, aggregate imaging; zero = plate's median compound well. inhibition, % at 1.5 µM;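 active = inhibition of aggregate fluorescence above about 70%, also judged a hit by eye on the cell image, limit read from the data, passing the limit was not always enough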;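 note: cells exposed to compound for three days before fixation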
Jurkat tox 60K = cytotoxicity toward Jurkat cells; Jurkat E6.1 viability, ATP luminescence, 48 h; inhibition, % at 4 µM; 56,000 tested, 1.2% active;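 active = inhibition above the mean inhibition of all tested compounds plus 3 SD, cut at about 28% in these data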
HER2 expr 66K = inhibitors of human Her2 kinase expression; P04626; SKBR-3 HER2 protein level, AlphaScreen, 18-24 h; active compounds read low; HER2 level % of control, % at 10 µM; 65,000 tested, 0.69% active; AID 645;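 active = HER2 level under 5% of the carrier-only control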;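 note: lower value means stronger loss of Her2 protein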
HEK293 NFkB inh = lowers PMA/ionomycin-induced NF-kB signal in HEK293 cells; HEK-293 NF-kB luciferase reporter, luminescence; inhibition, % at 3 µM; 62,000 tested, 0.21% active; AID 465;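 active = inhibition above the mean of all tested compounds plus 3 SD, cut at about 40% in these data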
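Signal: luciferase luminescence; Material: HEK-293 cells with stable firefly luciferase reporter driven by four HIV NF-kB elements; Probe or stimulus: PMA with ionomycin; Replication: tested once; Times: 1 h compound pretreatment, then 16 h stimulation at 37 °C, 5% CO2; Benchmarks: DMSO and 10 µM reference inhibitor; Evaluation: per-plate % inhibition versus controls.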
Numbers stand for hits; . = inactive; ? = inconclusive; / = not tested or not shown. In the library only some 1.9% were active in any assay of this set; here they are far more common.

SMILES | SK-BR-3 tox 24h | Htt clearance | Jurkat tox 60K | HER2 expr 66K | HEK293 NFkB inh
CCCCN(C)S(=O)(=O)c1ccc(C(=O)Nc2nnc(CSC)o2)cc1 | 43 | / | 53 | . | .
O=c1cccc(-c2ccccc2)[nH]1 | . | / | . | -26.1 | .
CN(CCCC(=O)Nc1ccncc1)S(=O)(=O)c1ccc(Cl)cc1 | / | . | 45 | . | .
COC(=O)c1[nH]c2ccc(C)cc2c1NC(=O)CN1CCCCC1C (configuration not stated) | . | / | . | . | .
Nc1c(C(=O)Nc2ccccc2)sc2nc(-c3ccco3)ccc12 | . | / | . | -5.4 | .
CC(C)(C)OC(=O)NCCc1nnc(S(=O)(=O)Cc2ccc(Cl)cc2Cl)o1 | . | . | . | -16 | .
c1ccc2c(N3CCCCC3)nc(N3CCCC3)nc2c1 | / | / | . | . | .
CCCc1cc(NCCN2CCOCC2)n2c(nc3ccccc32)c1C#N | . | / | / | . | /
Cc1ccc2nc(Nc3ccccc3)c(/C=N/O)c(=O)n2c1 | / | / | . | -25 | .
c1ccc(-c2nnc(-c3ccccn3)nn2)nc1 | . | / | / | . | .
N#CC1=C(c2ccccc2)N=P(N2CCOCC2)(N2CCOCC2)N=C1N1CCOCC1 | . | / | / | / | .
Cn1cc(S(=O)(=O)Cc2ccc(F)cc2)c2ccccc21 | / | / | . | . | .
COc1ccccc1NC(=O)c1oc2ccccc2c1NC(=O)c1ccco1 | / | / | . | . | .
COc1ccc(OC)c(Nc2cc(-c3ccccc3)nc(N)n2)c1 | / | / | 98 | . | .
CC(C)(C)c1ccccc1NC(=O)c1cccnc1 | . | . | . | . | .
Cc1cccc(C)c1NC(=O)C(c1ccccc1)N1CCC2(CC1)OCCO2 (configuration not stated) | 34 | . | . | . | .
Cc1ccc2c(c1)[nH]c1c(N3CCN(Cc4ccccc4)CC3)ncnc12 | . | . | 34 | . | .
CCOC(=O)N1CCN(CCC(=O)c2ccc(Cl)cc2)CC1 | / | . | . | -6.8 | .
Cc1ccc(C)c(OCCCC(=O)Nc2nccs2)c1 | / | . | / | / | /
O=C(O)CN1C(=O)CC(Cc2ccc(Cl)cc2)C1=O (configuration not stated) | . | . | . | -19.7 | .
Clc1ccc(-n2nnnc2Sc2ncnc3sccc23)cc1 | / | . | 65.7 | -10.9 | .
O=C(Nc1ccccc1C(F)(F)F)c1cc(-c2ccccc2O)on1 | . | / | 88.6 | . | .
O=C(c1csc2c1CCCC2)n1cccn1 | . | / | . | . | .
C/C(N)=C(/C#N)C(=O)CSc1nnnn1-c1ccc(C)cc1 | / | / | . | . | .
O=C(NCc1ccco1)C1CCN(S(=O)(=O)c2cccc3cccnc23)CC1 | / | / | . | -17 | .
SMILES | SK-BR-3 tox 24h | Htt clearance | Jurkat tox 60K | HER2 expr 66K | HEK293 NFkB inh
CC(=O)N1CN(Cc2ccccn2)Cc2c1sc1c2CCCC1 | / | 82.8 | . | . | .
Cc1ccc(C(=O)N/N=C2\SCC(=O)N2c2cc(C)ccc2C)cc1 | / | . | / | / | /
COC(=O)c1[nH]c2ccc(C)cc2c1NS(=O)(=O)c1ccc(F)c(C)c1 | . | . | . | . | .
CCOc1cc(NC(=O)c2ccco2)c(OCC)cc1NC(=O)c1cc(OC)c(OC)c(OC)c1 | . | . | . | . | .
CCc1cc2c(=O)c(-c3nc4ccccc4[nH]3)coc2c(CN2CCCC(C)C2)c1O (configuration not stated) | / | / | . | . | .
COc1cc(CNc2ccc(C)c(C)c2)cc(OC)c1OC | / | / | 88 | . | .
O=C(Cc1cscn1)c1ccc(O)cc1O | . | . | / | -18 | /
COc1ccccc1NC(=O)c1sc2nc(-c3ccco3)ccc2c1N | . | . | . | -0.3 | .
O=C(NCc1ccco1)C(c1cccs1)N(Cc1ccccc1)C(=O)Cn1nnc2ccccc21 (configuration not stated) | / | / | . | . | .
CN(C)c1nc(C#N)nc(N2CCOCC2)n1 | / | . | / | / | /
CCOCCOC(=O)c1[nH]c2c(c1C)C(=O)CC(c1ccc(N(C)C)cc1)C2 (configuration not stated) | / | . | . | . | .
CCN(CC)c1ccc2cc(-c3nc4ccccc4n3C)c(=O)oc2c1 | / | . | 99 | . | 40
CCCn1c(=O)c(C(=O)Nc2nnc(C)s2)c(O)c2ccccc21 | / | / | . | . | .
CCn1c(SCC(=O)c2c[nH]c3ccccc23)nnc1-c1cccs1 | . | . | 58.2 | . | .
Cc1ccc(NC(=O)CSc2nc3ccccc3c(=O)n2CCCN2CCCCC2)cc1C | / | . | / | / | /
Cc1cc(N2CCN(C/C=C/c3ccccc3)CC2)n2ncnc2n1 | . | / | 37 | . | .
CCCCNc1nc2c(c(=O)n(C)c(=O)n2C)n1CCC | / | / | . | . | .
Cc1ccc(CN2C(=O)C3CCCN3c3ccc(S(=O)(=O)N4CCOCC4)cc32)cc1 (configuration not stated) | / | . | / | / | /
Cc1ccc(N(Cc2ccco2)C(=O)c2cccc(S(=O)(=O)N(C)C)c2)cc1 | / | . | . | . | .
COc1cc(-c2nc(-c3ccc4c(c3)-c3ccccc3S4(=O)=O)c(-c3ccccc3)[nH]2)cc(OC)c1O | / | . | / | / | /
COc1cc2c(cc1OC)CN(c1ccc(-c3ccccc3OC)nn1)CC2 | . | / | . | -3.7 | .
CCN(CC)c1ccc(-c2nn3c(-c4n[nH]c5c4CCC5)nnc3s2)cc1 | ? | . | 97 | -29 | .
COc1ccc(-n2c(=O)cc(N3CC(C)OC(C)C3)[nH]c2=O)cc1 (configuration not stated) | / | / | . | . | .
Cc1ccc(-n2nc3c(N4CCN(c5ccccc5)CC4)nnc(C)c3c2C)cc1 | / | . | / | / | /
CN1C=CC2=C(C#N)C(N)C(C#N)(C#N)[C@H](c3ccccc3)[C@H]2C1 (some centres not stated) | / | . | / | / | /
SMILES | SK-BR-3 tox 24h | Htt clearance | Jurkat tox 60K | HER2 expr 66K | HEK293 NFkB inh
CC(C)C(=O)N1CCN(c2ccc(NC(=O)c3cccs3)cc2)CC1 | / | 79 | / | / | /
COc1ccc2cc(C#N)c(N3CCN(Cc4nnnn4CCC(C)C)CC3)nc2c1 | . | . | . | . | .
c1ccc(-c2cccc(-c3ccccn3)n2)nc1 | . | . | 87.1 | . | 86.3
c1ccc(Nc2ncnc3c2oc2ccccc23)cc1 | . | 72 | . | . | .
O=C(Nc1ccc(N2CCOCC2)cc1)c1cnsn1 | . | / | . | . | 42
CCC(Sc1nc(C)cc(C)n1)C(=O)Nc1ccc(Cl)cn1 (configuration not stated) | / | . | / | / | /
Cc1ccc2nsnc2c1S(=O)(=O)N(Cc1cc2cccc(C)c2[nH]c1=O)CC1CCCO1 (configuration not stated) | . | / | . | . | .
O=C(CCCOc1ccc(Cl)cc1Cl)NCC1CCCO1 (configuration not stated) | / | . | / | / | /
Cc1nn(-c2ccc(Cl)cc2)c2[nH]c(=O)c(CNCc3ccc4c(c3)OCO4)cc12 | . | . | . | -19.3 | .
Cc1c(N=Cc2ccc(-c3ccc(Cl)cc3)o2)c(=O)n(-c2ccccc2)n1C | . | / | . | . | .
